“And” between values parts separate entries of the source, which are not always exact repeats. Identical values can stand only once.
What was measured:
Adenosine receptor A1 [1] = molecular target: T1, Adenosine receptor A1 (Rattus norvegicus, UniProt P25099); experiment: Displacement of [3H]DPCPX (without GTP) from Adenosine A1 receptor of rat cortical membrane
T1 sequence (P25099 whole entry): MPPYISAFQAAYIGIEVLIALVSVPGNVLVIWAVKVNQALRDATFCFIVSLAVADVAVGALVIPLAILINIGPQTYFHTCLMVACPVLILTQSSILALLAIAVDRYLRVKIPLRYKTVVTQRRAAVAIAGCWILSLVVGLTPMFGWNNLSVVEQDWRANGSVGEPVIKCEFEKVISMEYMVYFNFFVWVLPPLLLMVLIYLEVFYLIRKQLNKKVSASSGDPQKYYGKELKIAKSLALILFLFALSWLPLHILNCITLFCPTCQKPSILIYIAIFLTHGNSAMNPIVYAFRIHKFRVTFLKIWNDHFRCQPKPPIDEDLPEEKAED
Outline: (§1)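 Rat cerebral cortex membranes, antagonist radioligand [3H]DPCPX, displacement run both with and without 1 mM GTP. Apparent Ki derived under each condition; their ratio gives the GTP shift. Two to three independent experiments, each in duplicate.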

Adenosine A2 receptor = Adenosine A2 receptor (Rattus norvegicus, UniProt P29276+P30543); experiment: Displacement of [3H]-CGS- 21680 from Adenosine A2 receptor of rat striatal membranes; format: cell membranes, Membrane
Rattus norvegicus [2] = experiment: Effect on heart rate was measured after intravenous administration (8 mg/kg) in rat; format: functional
Outline: (§2)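 Adult male SPF Wistar rats (200-250 g), conscious, free-ranging, arterial catheter. 30 min accommodation, then 15 min baseline recording before i.v. infusion in 20% (v/v) DMSO/water. Arterial pressure and heart rate monitored continuously for 5.5 h. Vehicle-only controls; dosing 10:00-11:00 a.m. Maximum reduction from pre-administration level reported as mean ± SE.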

Adenosine receptor A1 [3] = molecular target: T1, Adenosine receptor A1; experiment: Displacement of [3H]DPCPX (with GTP) from Adenosine A1 receptor of rat cortical membrane; outline: as §1
Rattus norvegicus [4] = experiment: Mean arterial pressure was recorded in conscious, normo tensive and unrestrained rats that received an intravenous infusion of drugs at a dose of 8 mg/kg; format: functional, Artery; outline: as §2
[5] = molecular target: T2, Adenosine receptor A1 (Rattus norvegicus) (UniProt P25099); experiment: Relative affinities for rat Adenosine A1 receptor in the presence and absence of GTP
T2 sequence (whole entry): T1 sequence (P25099 whole entry)
Outline: (§3)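 Rat cortical membranes. [3H]DPCPX displacement run with and without 1 mM GTP. The GTP shift is the ratio of apparent Ki with GTP to Ki without GTP. Data from two to three independent experiments, each in duplicate.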

Rattus norvegicus [6] = experiment: Maximum reduction heart rate of rat at a dose of 8.0 mg/kg; format: functional; outline: as §2
Adenosine receptor A1 [7] = molecular target: T1, Adenosine receptor A1; experiment: Binding affinity for adenosine A1 receptor from rat cortical membrane using [3H]DPCPX without GTP; outline: as §3
Rattus norvegicus [8] = experiment: Effect on heart rate was measured after intravenous administration (4.8 mg/kg) in rat; format: functional
Outline: (§4)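 Conscious, free-ranging, normotensive male SPF Wistar rats (200-250 g). Intravenous infusion in 20% (v/v) DMSO/water; vehicle-only controls. Arterial catheter; 30 min accommodation. Heart rate and arterial blood pressure recorded continuously from 15 min before dosing (baseline) through 5.5 h. Dosing done between 10:00 and 11:00 a.m. Values given as means ± SE.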

Rattus norvegicus [9] = experiment: Maximum reduction heart rate of rat at a dose of 4.8 mg/kg; format: functional; outline: as §4
Rattus norvegicus [10] = experiment: Mean arterial pressure was recorded in conscious, normo tensive and unrestrained rats that received an intravenous infusion of drugs at a dose of 4.8 mg/kg; format: functional, Artery; outline: as §4
Rattus norvegicus [11] = experiment: Maximum reduction heart rate of rat at a dose of 0.20 mg/kg; format: functional; details: dose 0.2 mg/kg; outline: as §2
Rattus norvegicus [12] = experiment: Mean arterial pressure was recorded of conscious, normo tensive and unrestrained rats that received an intravenous infusion of drugs at a dose of 0.20 mg/kg; format: functional, Artery; details: dose 0.2 mg/kg; outline: as §2
Rattus norvegicus [13] = experiment: Maximum reduction heart rate of ratat a dose of 0.20 mg/kg; format: functional; details: dose 0.2 mg/kg; outline: as §2

Compound	Ki (Adenosine receptor A1 [1]; read-out: Ki) [nM]	Ki (Adenosine A2 receptor) [nM]	Ki (Adenosine receptor A1 [3]) [nM]	GTP shift [5]	further results
CCCCNc1nc2c(NC3CCCC3)ncnc2n1C1O[C@H](CO)[C@@H](O)[C@H]1O (some centres not stated)	500	12400	1130	2.3	Heart rate (Rattus norvegicus [2]): 348 beats min-1; MAP (Rattus norvegicus [4]): 94 mmHg; Reduction (Rattus norvegicus [6]): 8% and 11%
OC[C@H]1O[C@@H](n2c(NC3CCCC3)nc3c(NC4CCCC4)ncnc32)[C@H](O)[C@@H]1O	1090	45500	1280	1.2	Heart rate (Rattus norvegicus [2]): 329 beats min-1; MAP (Rattus norvegicus [4]): 94 mmHg; Reduction (Rattus norvegicus [6]): 2% and 3%
CCCCNc1nc2c(N)ncnc2n1[C@@H]1O[C@H](CO)[C@@H](O)[C@H]1O		11500	45500	4	
CCCNc1ncnc2c1nc(NC1CCCC1)n2C1O[C@H](CO)[C@@H](O)[C@H]1O (some centres not stated)	1590	59400	1760	1.1	
CNc1nc2c(NC3CCCC3)ncnc2n1[C@@H]1O[C@H](CO)[C@@H](O)[C@H]1O		20800	980	3.8	Ki (Adenosine receptor A1 [7]): 260 nM; Heart rate (Rattus norvegicus [8]): 334 beats min-1; Reduction (Rattus norvegicus [9]): 34% and 50%; MAP (Rattus norvegicus [10]): 105 mmHg
CCCCNc1ncnc2c1nc(NC1CCCC1)n2[C@@H]1O[C@H](CO)[C@@H](O)[C@H]1O	760	35300	860	1.1	
Nc1ncnc2c1nc(NC1CCCC1)n2C1O[C@H](CO)[C@@H](O)[C@H]1O (some centres not stated)					Ki (Adenosine receptor A1 [1]): Not Active
CNc1nc2c(N)ncnc2n1[C@@H]1O[C@H](CO)[C@@H](O)[C@H]1O	2420	1850	18600	7.7	
CCCNc1nc2c(N)ncnc2n1C1O[C@H](CO)[C@@H](O)[C@H]1O (some centres not stated)	5960	4960	34700	5.8	
CCNc1nc2c(N)ncnc2n1C1O[C@H](CO)[C@@H](O)[C@H]1O (some centres not stated)	6560	3970	23800	3.6	
OC[C@H]1O[C@@H](n2cnc3c(NC4CCCC4)ncnc32)[C@H](O)[C@@H]1O [N6-CYCLOPENTYLADENOSINE]		580			Reduction (Rattus norvegicus [11]): 54%; MAP (Rattus norvegicus [12]): 109 mmHg; Heart rate (Rattus norvegicus [8]): 345 beats min-1; Reduction (Rattus norvegicus [13]): 54%
CCCNc1nc2c(NC3CCCC3)ncnc2n1[C@@H]1O[C@H](CO)[C@@H](O)[C@H]1O	350	7670	1050	3	Heart rate (Rattus norvegicus [8]): 344 beats min-1; Reduction (Rattus norvegicus [9]): 20% and 15%; MAP (Rattus norvegicus [10]): 90 mmHg
CCNc1nc2c(NC3CCCC3)ncnc2n1[C@@H]1O[C@H](CO)[C@@H](O)[C@H]1O	470	10100	1330	2.8	Heart rate (Rattus norvegicus [8]): 350 beats min-1; Reduction (Rattus norvegicus [9]): 25% and 24%; MAP (Rattus norvegicus [10]): 100 mmHg
CNc1ncnc2c1nc(NC1CCCC1)n2[C@@H]1O[C@H](CO)[C@@H](O)[C@H]1O	5610	101000	15700	2.8	
CCNc1ncnc2c1nc(NC1CCCC1)n2[C@@H]1O[C@H](CO)[C@@H](O)[C@H]1O	310	30200	1260	4.1	

Source: ChEMBL document CHEMBL1129060, “N6,C8-distributed adenosine derivatives as partial agonists for adenosine A1 receptors” (J Med Chem, 1996)
